# LEDGF integ inh: blockers of LEDGF/p75-dependent integrase strand transfer – biochemical, TR-FRET, high throughput, primary screen | TR-FRET IN-LEDGF/p75 DNA integration, Eu/Cy5 | HIV-1 integrase (with human LEDGF/p75) | 0.64% of 370,000 active | inhibition, % at 3.7 µM;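 active means inhibition above the screen-wide mean plus 3 SD, cut at about 13% in these data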;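 further: signal is the Cy5 over europium emission ratio at 671 and 618 nm; 0% = plate median of compound wells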
# HTRA1 inh: HTRA1 serine protease inhibitors, primary screen, biochemical, fluorescence polarization, HTS; inhibition, % at 5.96 µM; recombinant HTRA1, FP-rhodamine activity-based probe; Q92743; AID 504803, 2011; 0.5% of 340,000 active; in the data active means inhibition above about 36%;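 further: 0% = enzyme with DMSO and 100% = wells lacking enzyme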
# Target sequence (Q92743 whole entry, looked up): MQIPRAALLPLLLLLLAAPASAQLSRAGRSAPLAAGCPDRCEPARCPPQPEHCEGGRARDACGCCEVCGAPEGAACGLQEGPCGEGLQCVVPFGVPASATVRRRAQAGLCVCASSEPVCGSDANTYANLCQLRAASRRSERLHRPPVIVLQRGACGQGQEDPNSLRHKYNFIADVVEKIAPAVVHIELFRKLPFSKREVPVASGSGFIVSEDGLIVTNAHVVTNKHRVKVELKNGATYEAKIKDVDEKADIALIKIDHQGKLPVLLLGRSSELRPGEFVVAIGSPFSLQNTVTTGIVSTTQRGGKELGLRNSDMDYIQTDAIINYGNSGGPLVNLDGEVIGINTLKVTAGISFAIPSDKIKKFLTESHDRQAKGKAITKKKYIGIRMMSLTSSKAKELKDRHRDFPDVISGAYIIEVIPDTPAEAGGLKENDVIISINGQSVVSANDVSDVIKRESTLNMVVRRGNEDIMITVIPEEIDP
# SIAE primary: human SIAE inhibitors, primary screen, biochemical, fluorescence polarization, FP-Rh probe, 1536-well HTS; SIAE FP-Rh probe binding; inhibition, % at 9.66 µM; 0.69% of 370,000 active;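 active means inhibition above a cutoff: mean of compounds within the control limits plus 3 SD of those, cut at about 17% in these data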;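 further: 0% = plate median of compound wells and 100% = probe without SIAE protein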
# TDP2 inh: human TDP2 enzyme inhibitors, primary screen, biochemical, epi absorbance, recombinant enzyme; Tyrosyl-DNA phosphodiesterase 2 (Homo sapiens), O95551; T5PNP hydrolysis, p-nitrophenol absorbance 415 nm; inhibition, % at 12.8 µM; 0.34% of 370,000 active; AID 720702, 2013;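 active means inhibition above the mean of all tested compounds plus 3 SD, set per campaign, cut at about 25% in these data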;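 further: 0% = DMSO with enzyme and 100% = buffer with substrate but no TDP2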
#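 Material: recombinant human TDP2; quantity: TDP2 enzyme at 120 nM final; medium: Tris-HCl pH 7.5 with MgCl2; compound: single concentration, 12.8 µM nominal, with 1% DMSO; incubation: 2 h enzyme incubation at 37 °C; signal: epi absorbance; measure: percent inhibition; benchmarks: high control without enzyme, low control DMSO plus TDP2; repeats: singlicate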
# TCR CD3 inh: inhibitors of human TCR-CD3 interaction, primary screen, biochemical, fluorescence, TAMRA-labeled TCR probe; 0.37% of 360,000 active; inhibition, % at 9.4 µM; AID 651800, 2012; T-cell receptor (TCR);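 further: recombinant mutant TCR 2C K166C tagged with TAMRA read by polarization; 0% = receptor in buffer alone and 100% = receptor with positive control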
# mABHD4 FP: ABHD4 inhibitors, primary screen, biochemical, fluorescence polarization, mouse; purified mABHD4, FP-Rh probe fluorescence polarization; inhibition, % at 8.92 µM; (Lyso)-N-acylphosphatidylethanolamine lipase (Mus musculus), Q8VD66; 0.54% of 370,000 active; AID 720543, 2013;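 active means inhibition exceeding the mean over every tested compound plus 3 SD, cut at about 30% in these data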;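 further: 0% = plate median of compound wells and 100% = S159A mutant with DMSO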
#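 Material: mouse ABHD4 enzyme, wild type; Benchmarks: S159A mutant high control, sample median low control; Buffer or medium: HEPES pH 7.0, NaCl, Pluronic buffer; Signal: fluorescence polarization; Read-out: percent inhibition of probe binding, normalized to plate controls; Timing: pre-incubation 45 min, probe exposure 60 min, at 25 °C; Dosing: 8.92 µM, single dose.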
# HTRA1 inh conf: HTRA1 protease inhibitors, retest, confirmation, biochemical, fluorescence polarization; shares compounds with HTRA1 inh; recombinant HTRA1, FP-rhodamine activity-based probe; inhibition, % at 5.96 µM; 66% of 1,600 active; AID 540248, 2011;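 active means mean inhibition over three repeats above a set limit taken from the earlier primary screen, cut at about 37% in these data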;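 further: 0% = HTRA1 with DMSO and 100% = wells lacking HTRA1; inhibitors block probe binding so polarization drops and inhibition rises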
# BSA probe FL: compounds interfering with TAMRA-BSA probe, counter-screen for TCR-CD3 interaction inhibitor project, biochemical, fluorescence, TAMRA-labeled BSA. shares compounds with TCR CD3 inh. 10% of 1,200 active. inhibition, % at 9.4 µM. AID 652035, 2013. TAMRA-labeled BSA probe fluorescence counterscreen; in the data active means inhibition above about 23%;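 further: 0% = buffer low control and 100% = reference high control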
# TCR-CD3 conf: TCR-CD3 interaction inhibitors, retest, confirmation, biochemical, fluorescence, TAMRA-labeled TCR probe; shares compounds with TCR CD3 inh; TAMRA-labeled TCR probe fluorescence binding assay; inhibition, % at 9.4 µM; 48% of 1,200 active; AID 652036, 2013
# ABHD4 confirm: ABHD4 inhibitors, retest, confirmation, biochemical, fluorescence polarization, mouse. shares compounds with mABHD4 FP. purified mABHD4, FP-Rh probe fluorescence polarization. inhibition, % at 8.92 µM. 55% of 1,800 active. AID 720658, 2013;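 active means mean inhibition across replicates above the hit cutoff set in the primary screen, cut at about 30% in these data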;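 further: 0% = wild-type ABHD4 with DMSO and 100% = catalytically dead S159A mutant with DMSO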
# TDP2 inh conf: human TDP2 enzyme inhibitors, retest, confirmation, biochemical, epi absorbance, recombinant enzyme. shares compounds with TDP2 inh. absorbance read-out. inhibition, % at 12.8 µM. 22% of 1,100 active. AID 743263, 2014; in the data active means inhibition above about 25%;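 further: 0% = vehicle with enzyme and 100% = no enzyme buffer only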
# IN multimer act: HIV-1 IN multimer formation enhancers, counter-screen for LEDGF/p75 integration inhibitor project, biochemical, TR-FRET. shares compounds with LEDGF integ inh. TR-FRET HIV-1 integrase multimerization. activation, % at 7.7 µM. 17% of 2,000 active. AID 1053131, 2014; in the data active means activation above about 8.9%
# TRFRET interf: TR-FRET optical interference artefacts, confirmation, artefact control for LEDGF/p75-dependent integration inhibitor project, biochemical, HIV-1 IN multimerization; shares compounds with LEDGF integ inh; 2,000 tested, under 10 active; inhibition, % at 7.7 µM; TR-FRET optical interference counterscreen; AID 1053135, 2014;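 active means inhibition above the mean over all tested compounds plus 3 SD, which no compound reached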;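 further: 0% = integrase with antibodies and DMSO and 100% = antibodies without integrase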
# LEDGF integ conf: inhibitors of HIV-1 IN-LEDGF/p75 DNA integration, confirmation, biochemical, TR-FRET | AID 1053136, 2014 | TR-FRET LEDGF/p75-dependent HIV-1 integration | shares compounds with LEDGF integ inh | 36% of 2,000 active | inhibition, % at 3.7 µM; in the data active means inhibition above about 14%
# An asterisk follows results filed as active; / = no result given. This is a sample that favours compounds with a hit; in the whole collection about 2.2% have one here. Unless noted, no stated cut-off is given here; in the data, active means inhibition above about 19%; inactive means the rest.
SMILES,LEDGF integ inh,HTRA1 inh,SIAE primary,TDP2 inh,TCR CD3 inh,mABHD4 FP,HTRA1 inh conf,ABHD4 confirm,IN multimer act,TRFRET interf,LEDGF integ conf,others
Oc1cccc(/C=N/NC(=S)Nc2cccnc2)c1O,33*,42*,14,2,0,31*,24,25,21*,-106,30*,
O=c1c(O)c(-c2ccc(O)c(O)c2)oc2cc(O)ccc12,79*,39*,0,3,18,27,35,/,39*,-198,92*,
C#CCOc1ccc2c3c(c(=O)oc2c1)CCCC3,0,-7,-4,17,0,-7,/,/,/,/,/,
CCNc1ccc(Br)cc(C(=O)/C=C/c2ccc3c(c2)OCO3)c1=O,23*,52*,12,1,7,38*,27,45*,1,-6,41*,
Cc1ccc(Nc2ccc(N)cc2S(=O)(=O)O)cc1,19*,80*,14,1,0,65*,21,18,10*,-36,2,
Cc1cc(O)c(Oc2cc(C)cc(O)c2O)c(O)c1,35*,64*,5,3,13,29,81*,/,6,-31,33*,
COC(=O)C[C@@H]1CC[C@H]2[C@@H](COc3ccc(NC(=O)c4cc(C)on4)cc3C(=O)N2C)O1,0,/,4,3,/,3,/,/,/,/,/,
CCn1c(SCC(=O)c2ccc(O)c(O)c2)nnc1-c1ccccc1OC,10,38*,5,-3,29*,25,44*,/,/,/,/,BSA probe FL=-1;TCR-CD3 conf=31*
O=C(Cc1cnn(-c2ccccc2)c1)c1ccc(O)c(O)c1O,22*,69*,-15,-7,10,24,94*,/,10*,-36,18*,
COc1cccc([C@@H](NC(=O)C(F)(F)F)[C@@H]2CCCC=C2c2ccccc2)c1,2,/,3,9,3,-2,/,/,/,/,/,
CCOC(=O)c1c(N)sc(=S)c2c1CCC2,34*,38*,4,-1,13,42*,22,28,1,-3,32*,
CC1(C)CNc2cc(N)ccc2S1,13,72*,6,38*,0,38*,13,40*,/,/,/,TDP2 inh conf=0
Nc1cc2cccnc2cc1Cl,18*,46*,-3,9,19*,53*,-1,36*,5,-16,27*,BSA probe FL=-4;TCR-CD3 conf=4
O=C(C1=C(O)C(=O)N(c2nc3ccc(Cl)cc3s2)C1c1ccco1)c1ccco1 (configuration not stated),20*,39*,5,2,18,28,-54,/,7,-36,21*,
Cc1cccc(N/N=C/c2ccc(O)c(O)c2O)c1,70*,59*,-2,-11,6,36*,62*,35*,9.1*,-46,29*,
CC(C)(C)c1ccc(S(=O)(=O)NCC(=O)N2CCN(c3ncccn3)CC2)cc1,-1,/,-1,2,/,1,/,/,/,/,/,
COc1cc(CN2CCNC(=O)C2CC(=O)NCCCC2CCCC2)cc(OC)c1 (configuration not stated),-1,-4,5,16,3,3,/,/,/,/,/,
O=C(O)c1cccc2cccc(-c3c4ccc(=O)c(O)c-4oc4c(O)c(O)ccc34)c12,90*,50*,36*,19,66*,48*,50*,/,71*,-356,93*,BSA probe FL=-21;TCR-CD3 conf=68*
Cc1cccc(NC(=O)CSc2ncnc3sc4c(c23)CCCC4)c1,2,/,-1,-3,/,-4,/,/,/,/,/,
COc1ccc(N=C2NC(=O)/C(=C\C=C\c3ccco3)S2)cc1,23*,38*,9,16,5,25,2,/,16*,-83,55*,
CCN(Cc1ccccc1)C(=O)c1cc(COc2c(F)cccc2F)on1,-5,-17,-3,-11,1,-5,/,/,/,/,/,
CCOC(=O)C1CSCCS(=O)(=O)N1Cc1ccccc1C (configuration not stated),-3,/,3,1,-6,3,/,/,/,/,/,
COC(=O)[C@]12C[C@H](CC(=O)NCC3CCCCC3)C(=O)N(Cc3cccc4ccccc34)C1=C[C@H](C(C)(C)C)O[C@@H]2C,-1,/,5,-1,/,-8,/,/,/,/,/,

# Compound activity deposited in PubChem BioAssay by The Scripps Research Institute Molecular Screening Center.
